Assay results of several laboratories.
Lines come from different studies, so protocols differ.
SIRT3: NAD-dependent protein deacetylase sirtuin-3, mitochondrial (SIRT3, Homo sapiens, UniProt Q9NTG7)
PTGS1: Prostaglandin G/H synthase 1 (PTGS1, Ovis aries, UniProt P05979)
Ar: Androgen receptor (Ar, Rattus norvegicus, UniProt P15207)
GABRA1: Gamma-aminobutyric acid receptor subunit alpha-1 (GABRA1, Homo sapiens, UniProt P14867)

SMILES | target | test | setting | inhibition
CCCCCCCCCCCCNC(=S)NCCCC[C@H](NC(=O)OCc1ccccc1)C(=O)N[C@@H](C)C(=O)N[C@@H](CCCNC(=N)N)C(N)=O | SIRT3 | enzyme activity, inhibitor | 1 µM | 20%
CCCCCC1CC(=O)c2cc(Cl)ccc2O1 (stereo not drawn) | SIRT3 | enzyme activity, inhibitor, fluorescence | 200 µM | 6%
CCCCNC(=S)NCCCC[C@H](NS(=O)(=O)c1cccc(F)c1)C(=O)N[C@@H](Cc1c[nH]c2ccccc12)C(=O)NC1CCC1 | SIRT3 | enzyme activity, inhibitor | 1 µM | 16%
O=c1c(O)c(-c2ccc(O)cc2)oc2cc(O)cc(O)c12 | PTGS1 | enzyme activity, inhibitor, absorbance | 50 µM | 61.4%
CC(=S)NCCCC[C@H](NC(=O)OCc1ccccc1)C(=O)N[C@@H](Cc1c[nH]c2ccccc12)C(=O)N[C@@H](CCCCN)C(N)=O | SIRT3 | enzyme activity, inhibitor | 10 µM | 59%
Cc1ncc([N+](=O)[O-])n1C(=NO)c1ccccc1C(F)(F)F | Fas-activated serine/threonine kinase (Homo sapiens, UniProt Q14296) | enzyme activity, inhibitor | 10 µM | 7.77%
CN(C)C1CCN(CC#Cc2nn(C3CCCC3)c3nc(NCc4ccccc4)ncc23)C1 (stereo not drawn) | Ribosomal protein S6 kinase alpha-3 (RPS6KA3, Homo sapiens, UniProt P51812) | enzyme activity, inhibitor, FRET | 1 µM | 2%
CC(=S)NCCCC[C@H](NC(=O)OCc1ccccc1)C(=O)N[C@@H](Cc1c[nH]c2ccccc12)C(=O)N[C@@H](CC(N)=O)C(N)=O | SIRT3 | enzyme activity, inhibitor | 10 µM | 14%
CCCCCC1CC(=O)c2ccc(F)cc2O1 (stereo not drawn) | SIRT3 | enzyme activity, inhibitor, fluorescence | 200 µM | 2.2%
O=C(Nc1ccc(F)cc1)Nc1cccc(C(=O)Nc2ccc3[nH]ncc3c2)c1 | BDNF/NT-3 growth factors receptor (NTRK2, Homo sapiens, UniProt Q16620) | enzyme activity, inhibitor, FRET | 1 µM | 16.8%
O=C(O)Cc1ccccc1OP(=O)(O)O | Signal transducer and activator of transcription 5A, SH2 (Homo sapiens, UniProt P42229) | ligand displacement, FP | 100 µM | 40%
O=c1c(O)c(-c2ccc(O)cc2)oc2cc(O[C@@H]3O[C@H](CO)[C@@H](O)[C@H](O)[C@H]3O)cc(O)c12 | PTGS1 | enzyme activity, inhibitor, absorbance | 50 µM | 58.8%
O=C(NC1CCC1)[C@H](Cc1c[nH]c2ccccc12)NC(=O)[C@H](CCCCNC(=S)NCCn1nn[nH]c1=O)NS(=O)(=O)c1cccc(F)c1 | SIRT3 | enzyme activity, inhibitor | 100 µM | 10%
O=C1CC(CCc2c[nH]c3ccccc23)Oc2c(Br)cc(Cl)cc21 (stereo not drawn) | SIRT3 | enzyme activity, inhibitor, fluorescence | 200 µM | 20%
O=c1c(O[C@@H]2O[C@H](CO)[C@@H](O)[C@H](O)[C@H]2O)c(-c2ccc(O)cc2)oc2cc(O[C@@H]3O[C@H](CO)[C@@H](O)[C@H](O)[C@H]3O)cc(O)c12 | PTGS1 | enzyme activity, inhibitor, absorbance | 50 µM | 62.9%
CCN(Cc1ccccc1C(F)(F)F)C(=O)C1CCN(S(=O)(=O)c2ccc3[nH]ncc3c2)CC1 | Ar | ligand displacement, radioligand | 10 µM | 11%
Oc1cccc(Nc2nc(-c3ccc(F)cc3F)cs2)c1 | GABRA1 | cell-free assay | 10 µM | -27.3%

SMILES | target | test | setting | inhibition
CCCCCCCCCCCCNC(=S)NCCCC[C@H](NC(=O)C1CCCCC1)C(=O)N[C@H](C)C(=O)N[C@@H](CCCNC(=N)N)C(N)=O | SIRT3 | enzyme activity, inhibitor | 10 µM | 41%
CCCCCC1CC(=O)c2cc(OC)ccc2O1 (stereo not drawn) | SIRT3 | enzyme activity, inhibitor, fluorescence | 200 µM | 9.5%
COc1ccc(-n2nc(OCCCN3CCCCC3)ccc2=O)cc1 | Transient receptor potential cation channel subfamily V member 1 (TRPV1, Homo sapiens, UniProt Q8NER1) | ligand displacement | 1 µM | 44.5%
O=c1c(O[C@@H]2O[C@H](CO)[C@@H](O)[C@H](O)[C@H]2O)c(-c2ccc(O)cc2)oc2cc(O)cc(O)c12 | PTGS1 | enzyme activity, inhibitor, absorbance | 50 µM | 66.9%
CCCCCC1CCc2cc(Cl)cc(Br)c2O1 (stereo not drawn) | SIRT3 | enzyme activity, inhibitor, fluorescence | 200 µM | 1.2%
COc1cc(NC(C)=O)c(Cl)cc1C(=O)Nc1nccs1 | GABRA1 | cell-free assay | 10 µM | -34.8%
CCCCCCCCCCCCNC(=S)NCCCC[C@H](NS(C)(=O)=O)C(=O)N[C@H](C)C(=O)N[C@@H](CCCNC(=N)N)C(=O)O | SIRT3 | enzyme activity, inhibitor | 100 µM | 34%
O=C(c1ccc(Cl)cc1)N(Cc1ccccc1)C1CCCCC1 | Type-2 angiotensin II receptor (AGTR2, Homo sapiens, UniProt P50052) | cell-free assay | 10 µM | 4.4%
CCCCCCCCCCCCNC(=S)NCCCC[C@H](NC(=O)OCc1ccccc1)C(=O)N[C@@H](Cc1c[nH]c2ccccc12)C(=O)N[C@@H](CCNC(=N)N)C(N)=O | SIRT3 | enzyme activity, inhibitor | 10 µM | 48%
O=C(Nc1ccc(S(=O)(=O)N2CCC(Cl)CC2)cc1)c1ccc([N+](=O)[O-])o1 | Ar | ligand displacement, radioligand | 10 µM | 8%
CCCCCC1CC(=O)c2cc(F)cc(F)c2O1 (stereo not drawn) | SIRT3 | enzyme activity, inhibitor, fluorescence | 200 µM | 9.6%
CCCCCCCCCCCCCC(=O)NCCCC[C@H](NS(C)(=O)=O)C(=O)N[C@H](C)C(=O)N[C@@H](CCCNC(=N)N)C(N)=O | SIRT3 | enzyme activity, inhibitor | 10 µM | 10%
CCCCCC1C=Cc2cc(Cl)cc(Br)c2O1 (stereo not drawn) | SIRT3 | enzyme activity, inhibitor, fluorescence | 200 µM | 2%
Cc1ccc(C(=O)Nc2ccc(S(=O)(=O)O)c3cc(S(=O)(=O)O)cc(S(=O)(=O)O)c23)cc1NC(=O)c1cccc(NC(=O)Nc2cccc(C(=O)Nc3cc(C(=O)Nc4ccc(S(=O)(=O)O)c5cc(S(=O)(=O)O)cc(S(=O)(=O)O)c45)ccc3C)c2)c1 | SIRT3 | enzyme activity, inhibitor | 100 µM | 6%
Cn1c(CNC(=S)NCCCC[C@H](NS(=O)(=O)c2cccc(F)c2)C(=O)N[C@@H](Cc2c[nH]c3ccccc23)C(=O)NC2CCC2)n[nH]c1=S | SIRT3 | enzyme activity, inhibitor | 30 µM | 51%
CCCCCC1CC(=O)c2cc(Br)cc(Br)c2O1 (stereo not drawn) | SIRT3 | enzyme activity, inhibitor, fluorescence | 200 µM | 6.5%
